# Rows were chosen to be rich in hits. Some 1.9% of all compounds tested hit in one or more screens of this group.
# Tb MetRS inh: T. brucei MetRS inhibitors, primary screen, biochemical, luminescence | methionyl-tRNA synthetase (Trypanosoma brucei brucei) | purified T. brucei MetRS, ATP depletion, Kinase-Glo luminescence | inhibition, % at 11.9 µM | 360,000 tested, 0.4% active | AID 624268, 2012;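 active = inhibition above a per-plate cutoff of the control wells' mean inhibition plus 3 SD, cut at about 5.5% in these data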;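 note: 0% = DMSO wells median and 100% = median of wells with control inhibitor compound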
#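 Material: T. brucei methionyl-tRNA synthetase, purified; reagent: substrates ATP, L-methionine and bulk Escherichia coli tRNA; dosing: 11.9 µM single point; timing: 15 min plus 2 h at 25 °C; detection: luminescence of leftover ATP; evaluation: % inhibition; control set: DMSO-only wells as low control; replicates: singlicate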
# PLC-gamma1 inh: PLC-gamma1 enzyme inhibitors, primary screen, biochemical, fluorescence, purified enzyme; 370,000 tested, 0.84% active; fluorogenic substrate; 1-phosphatidylinositol 4,5-bisphosphate phosphodiesterase gamma-1 (Homo sapiens), P19174; inhibition, % at 12.2 µM; in the data active = inhibition above about 9.5%
# sPLA2-III inh: human group III sPLA2 inhibitors, primary screen, biochemical, QFRET, BODIPY PC-A2 liposome substrate. inhibition, % at 12.2 µM. 370,000 tested, 0.56% active. QFRET BODIPY PC-A2 liposome hydrolysis, fluorescence. AID 743126, 2013. Group 3 secretory phospholipase A2 (Homo sapiens), Q9NZ20;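 active = inhibition above mean plus 3 SD of compounds lying within the high and low control bounds, cut at about 19% in these data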;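 note: 0% = median of test compound wells and 100% = no enzyme DMSO wells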
# PLCb3 inh: human PLC-beta3 inhibitors, primary screen, biochemical, fluorescence; 370,000 tested, 0.18% active; inhibition, % at 12.2 µM; Purified PLC-beta3, fluorogenic substrate;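 note: 0% = median of compound wells on plate and 100% = full blocker control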
# Target sequence (Q01970 whole entry, looked up): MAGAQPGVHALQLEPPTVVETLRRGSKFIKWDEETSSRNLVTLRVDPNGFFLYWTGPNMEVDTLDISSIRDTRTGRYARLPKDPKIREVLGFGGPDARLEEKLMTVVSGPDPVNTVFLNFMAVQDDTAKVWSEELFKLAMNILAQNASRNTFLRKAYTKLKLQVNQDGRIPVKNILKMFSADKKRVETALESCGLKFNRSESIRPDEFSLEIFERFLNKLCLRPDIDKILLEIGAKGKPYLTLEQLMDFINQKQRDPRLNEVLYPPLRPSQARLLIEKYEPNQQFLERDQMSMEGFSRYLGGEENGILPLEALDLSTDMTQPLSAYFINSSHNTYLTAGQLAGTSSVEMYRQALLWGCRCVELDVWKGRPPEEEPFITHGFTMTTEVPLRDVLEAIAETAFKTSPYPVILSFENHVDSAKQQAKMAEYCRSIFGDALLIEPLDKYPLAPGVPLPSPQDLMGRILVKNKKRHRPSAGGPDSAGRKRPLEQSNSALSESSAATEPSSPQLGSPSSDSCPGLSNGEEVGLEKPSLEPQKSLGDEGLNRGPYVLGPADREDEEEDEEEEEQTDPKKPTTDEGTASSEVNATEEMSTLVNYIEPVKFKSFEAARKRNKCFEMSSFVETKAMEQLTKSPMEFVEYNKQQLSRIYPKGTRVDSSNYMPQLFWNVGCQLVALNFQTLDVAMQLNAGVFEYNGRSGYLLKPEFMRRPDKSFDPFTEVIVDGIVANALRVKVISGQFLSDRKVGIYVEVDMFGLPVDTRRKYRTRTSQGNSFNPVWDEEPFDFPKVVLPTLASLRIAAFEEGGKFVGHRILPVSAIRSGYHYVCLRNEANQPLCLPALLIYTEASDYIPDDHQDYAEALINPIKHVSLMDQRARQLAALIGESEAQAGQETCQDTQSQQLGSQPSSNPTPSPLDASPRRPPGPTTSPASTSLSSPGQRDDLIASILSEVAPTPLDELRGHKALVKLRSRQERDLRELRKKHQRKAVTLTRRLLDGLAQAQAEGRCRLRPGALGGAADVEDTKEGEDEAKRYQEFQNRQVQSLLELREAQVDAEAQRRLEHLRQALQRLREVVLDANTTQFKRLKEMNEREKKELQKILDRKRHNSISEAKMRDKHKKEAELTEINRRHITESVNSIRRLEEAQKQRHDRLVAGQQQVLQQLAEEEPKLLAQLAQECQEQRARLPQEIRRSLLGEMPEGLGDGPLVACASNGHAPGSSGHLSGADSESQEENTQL
# PLCgamma1 ctr: PLC-gamma1 enzyme inhibitors, counter-screen for PLC-beta3 inhibitor project, biochemical, fluorescence; shares compounds with PLC-gamma1 inh; purified PLC-gamma1, fluorogenic substrate; inhibition, % at 12.3 µM; 3,300 tested, 3.1% active; AID 743258, 2014; in the data active = inhibition above about 9.5%
# PLCb3 confirm: PLC-beta3 inhibitor confirmation, biochemical, fluorescence, purified enzyme; shares compounds with PLC-gamma1 inh; fluorogenic substrate fluorescence; inhibition, % at 12.3 µM; 3,300 tested, 1% active; AID 743261, 2014
# * = called active by the depositor; nt = no result shown. Cut-off read from the data, not from the text of the source, unless noted: active = inhibition above about 11%; inactive = the rest.
SMILES,Tb MetRS inh,PLC-gamma1 inh,sPLA2-III inh,PLCb3 inh,PLCgamma1 ctr,PLCb3 confirm
O=C1c2ccccc2C(=O)N1Cc1cccnc1,0.4,12.4*,12.4,4.9,-5.2,0.0
O=[N+]([O-])c1ccc2c(c1)CO[C@]21O[C@H](CCO)C[C@H](O)[C@H]1O,nt,1.3,6.4,-3.7,nt,nt
CCCOc1ccc(CC(=O)NCCc2ccccc2)cc1OC,-0.1,11.7*,-3.0,-0.9,-0.4,3.5
Cc1ccc(Nc2ncnc(N)n2)cc1C,1.1,10.2*,4.2,5.5,-6.3,0.8
CC(C)NC(=S)N/N=C/c1ccccc1[N+](=O)[O-],-0.7,-2.7,-2.5,-2.0,nt,nt
CN1C(=O)c2cc(NC(=O)Nc3ccc(F)c(F)c3)ccc2OC[C@H]2O[C@@H](CC(=O)O)CC[C@H]21,nt,-0.1,7.3,-1.3,nt,nt
N/C(=N\N=C\c1ccc2c(c1)OCO2)c1nonc1N,-0.8,9.8*,12.8,13.1*,-6.2,1.3
Cn1c(=O)c2cc(S(=O)(=O)NC(Cc3ccccc3)C(=O)NCc3ccco3)ccc2n(C)c1=O (stereo not given),-1.0,74.8*,-1.2,1.9,-5.8,-2.1
COC(=O)[C@@H]1N=C(c2ccc(OC)cc2)O[C@]12C(=O)N(Cc1cn(-c3ccccc3)nn1)c1cccc(Cl)c12,nt,-0.5,-13.8,2.8,nt,nt
COCCCNC(=O)C[C@H]1C[C@@]2(C(=O)OC)C(=C[C@H](C(C)C)O[C@@H]2C2CC2)N(Cc2ccc(Cl)cc2Cl)C1=O,nt,10.1*,11.9,5.1,2.0,-7.8
COc1ccc(C(C[N+](=O)[O-])c2c(C)cc3ccccn23)cc1 (stereo not given),-0.7,-26.2,-7.6,-30.4,nt,nt
O=C(Nc1ccc(Cl)c(Cl)c1)C1CCN(c2nnc(-n3cccc3)s2)CC1,nt,0.6,-14.9,-5.4,nt,nt
CC1=NN(c2ccccc2)C(=O)/C1=C\C=C\c1ccccc1,-0.9,-0.9,7.4,-7.8,nt,nt
C[C@@H]1C=C(C(=O)NCc2ccccc2)O[C@H](OCc2ccc(CO)cc2)C1,-0.1,4.9,3.2,0.8,nt,nt
O=C(c1ccc(CS(=O)Cc2ccc(Cl)cc2)o1)N1CCN(c2ccc(F)cc2)CC1 (stereo not given),0.0,9.5*,-9.1,-4.5,-2.2,-1.8
Cc1nc2sccn2c(=O)c1S(=O)(=O)Nc1ccc(N2CCN(C(=O)C(C)C)CC2)cc1,-0.3,12.2*,0.9,5.7,-4.7,-0.4
CCOC(=O)N/N=C/c1ccc(Oc2ccccc2)cc1,0.0,9.6*,2.1,9.1,6.3,10.2
COc1ccc(-c2csc(=NCCO)n2-c2ccccc2)cc1,-0.8,10.0*,19.2,-3.6,-3.4,-1.2
Cc1ccc(N(C(=O)CCC(=O)Nc2cc(C)on2)C(C(=O)NC2CCCC2)c2ccncc2)cc1 (stereo not given),-0.3,10.4*,-2.3,4.0,6.2,4.0
CC(=O)c1ccc(OCC(O)COc2ccc(C(C)=O)cc2)cc1,-0.3,11.2*,-0.2,9.0,0.6,3.7
FC(F)(F)c1ccc2nc(CNc3nc(N4CCOCC4)nc4c3ncn4-c3ccsc3)[nH]c2c1,nt,-1.8,-9.0,-1.2,nt,nt
COCCC(=O)N1CCC(Oc2ccc(C(=O)N3CCCC(OC)C3)cc2)CC1 (stereo not given),-1.0,3.8,4.3,11.6*,-1.3,-6.8
Cc1cc(-c2n[nH]c(=S)n2N=Cc2cc(Br)ccc2F)n[nH]1,nt,5.8,9.2,5.6,nt,nt
Cc1nn(C(C)C(=O)N2CCOCC2)c(C)c1[N+](=O)[O-] (stereo not given),-0.5,11.4*,1.9,3.0,-4.5,-10.4
O=C(Nc1ccccc1Cl)c1cc(C2CCCN(C(=O)c3cccc(O)c3)C2)on1 (stereo not given),-0.1,5.8,-40.9,6.3,nt,nt
CC1(C(=O)Nc2ccc(Cl)cc2)Cc2c(-c3ccc(C(N)=O)cc3)ccnc2O1 (stereo not given),0.1,1.6,4.5,-3.0,nt,nt
COc1ccc(OC)c(NC(=O)CC2SC(=Nc3ccc(F)cc3)N(CCC3=CCCCC3)C2=O)c1 (stereo not given),-0.5,11.0*,-9.0,4.2,1.2,-3.9
